According to ChEMBL document CHEMBL1152570, “Discovery of a series of acrylic acids and their derivatives as chemical leads for selective EP3 receptor antagonists” (Bioorg Med Chem, 2009):
pIC50, pKi: −log10 of the molar value.

Key:
[1] = molecular target: T1, Prostaglandin E2 receptor EP1 subtype (Mus musculus, UniProt P35375); test: Displacement of [3H]PGE2 from mouse EP1 receptor expressed in CHO cells by liquid scintillation counting; assay type: cell-based
T1 sequence (P35375 whole entry): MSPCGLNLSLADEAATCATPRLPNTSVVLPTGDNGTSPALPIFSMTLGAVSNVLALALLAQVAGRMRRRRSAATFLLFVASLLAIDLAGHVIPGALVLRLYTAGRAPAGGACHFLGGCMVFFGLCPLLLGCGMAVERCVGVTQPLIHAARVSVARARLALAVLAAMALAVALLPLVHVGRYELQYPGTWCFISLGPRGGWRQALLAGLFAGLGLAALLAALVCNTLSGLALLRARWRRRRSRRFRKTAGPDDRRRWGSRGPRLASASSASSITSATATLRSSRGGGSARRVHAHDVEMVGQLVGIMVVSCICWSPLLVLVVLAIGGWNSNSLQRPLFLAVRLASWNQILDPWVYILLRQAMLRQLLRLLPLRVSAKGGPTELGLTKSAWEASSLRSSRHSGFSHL
How it was run: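 Membranes from CHO cells stably expressing mEP1, incubated with 2.5 nM [3H]PGE2 and varied test compound concentrations. Buffer: 10 mM KH2PO4-KOH, 1 mM EDTA, 10 mM MgCl2, 0.1 mM NaCl, pH 6.0. Run at 25 °C for 20 min. Filtered on GF/B and washed ice-cold before scintillation counting. Nonspecific binding measured with excess cold PGE2. IC50 from regression; Ki via the Cheng–Prusoff form.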

[2] = molecular target: Prostaglandin E2 receptor EP2 subtype (Mus musculus, UniProt Q62053); test: Displacement of [3H]PGE2 from mouse EP2 receptor expressed in CHO cells by liquid scintillation counting; assay type: cell-based
Sequence of Prostaglandin E2 receptor EP2 subtype (Q62053 whole entry): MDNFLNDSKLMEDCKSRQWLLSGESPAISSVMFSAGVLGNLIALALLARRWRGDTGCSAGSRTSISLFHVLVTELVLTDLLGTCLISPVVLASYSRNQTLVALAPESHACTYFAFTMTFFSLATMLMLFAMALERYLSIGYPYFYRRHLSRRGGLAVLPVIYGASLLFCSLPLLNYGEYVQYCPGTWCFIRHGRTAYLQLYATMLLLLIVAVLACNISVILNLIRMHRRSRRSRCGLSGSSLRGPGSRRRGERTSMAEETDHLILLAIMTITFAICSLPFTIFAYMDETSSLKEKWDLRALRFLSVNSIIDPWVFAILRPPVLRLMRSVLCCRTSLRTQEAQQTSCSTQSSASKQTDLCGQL
How it was run: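 Membranes from CHO cells stably expressing the receptor, incubated with 2.5 nM [3H]PGE2 plus test compound over a concentration range. Buffer: 10 mM KH2PO4-KOH, 1 mM EDTA, 10 mM MgCl2, 0.1 mM NaCl, pH 6.0. Run at 25 °C for 60 min. Stopped by GF/B filtration with ice-cold buffer wash, then scintillation counted. Excess unlabeled PGE2 defined nonspecific binding. IC50 taken from the regression curve; Ki = IC50/(1+[L]/Kd).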

[3] = molecular target: T2, Prostaglandin E2 receptor EP3 subtype (Mus musculus, UniProt P30557); test: Displacement of [3H]PGE2 from mouse EP3 receptor expressed in CHO cells by liquid scintillation counting; assay type: cell-based
T2 sequence (P30557 whole entry): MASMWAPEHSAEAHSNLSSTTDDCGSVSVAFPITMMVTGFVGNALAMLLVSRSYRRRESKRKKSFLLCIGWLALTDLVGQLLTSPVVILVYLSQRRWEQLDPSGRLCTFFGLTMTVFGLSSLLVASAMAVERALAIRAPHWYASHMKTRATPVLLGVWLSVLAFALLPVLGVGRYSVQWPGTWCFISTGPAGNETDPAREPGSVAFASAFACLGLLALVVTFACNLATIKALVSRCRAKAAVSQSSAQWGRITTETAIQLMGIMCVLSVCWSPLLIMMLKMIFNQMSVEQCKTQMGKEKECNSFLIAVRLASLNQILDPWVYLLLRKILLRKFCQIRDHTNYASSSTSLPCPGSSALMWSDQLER
How it was run: (§1)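 Mouse EP3α and EP4 CHO membrane binding: 2.5 nM [3H]PGE2 with graded test compound in pH 6.0 KH2PO4-KOH buffer (1 mM EDTA, 10 mM MgCl2, 0.1 mM NaCl), 60 min at 25 °C. Bound ligand collected on GF/B filters, washed with cold buffer, counted by liquid scintillation. Excess unlabeled PGE2 gave nonspecific binding. Ki derived from regression IC50, [L] and Kd.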

[4] = molecular target: Prostaglandin E2 receptor EP4 subtype (Mus musculus, UniProt P32240); test: Displacement of [3H]PGE2 from mouse EP4 receptor expressed in CHO cells by liquid scintillation counting; assay type: cell-based; how it was run: as §1
Sequence of Prostaglandin E2 receptor EP4 subtype (P32240 whole entry): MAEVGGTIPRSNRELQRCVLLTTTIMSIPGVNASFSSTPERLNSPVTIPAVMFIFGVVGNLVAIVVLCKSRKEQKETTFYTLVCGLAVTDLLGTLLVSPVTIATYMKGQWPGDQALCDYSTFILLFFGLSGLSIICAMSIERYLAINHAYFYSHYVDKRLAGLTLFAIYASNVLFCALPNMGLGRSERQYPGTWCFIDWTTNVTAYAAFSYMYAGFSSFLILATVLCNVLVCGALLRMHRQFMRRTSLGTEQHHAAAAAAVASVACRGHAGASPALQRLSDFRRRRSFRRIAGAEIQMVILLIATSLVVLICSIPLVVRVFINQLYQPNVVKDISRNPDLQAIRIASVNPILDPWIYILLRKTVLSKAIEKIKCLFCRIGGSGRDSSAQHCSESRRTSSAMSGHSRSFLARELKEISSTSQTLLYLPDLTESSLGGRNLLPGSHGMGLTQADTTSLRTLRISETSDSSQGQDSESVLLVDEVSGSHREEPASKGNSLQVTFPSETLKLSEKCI

[5] = molecular target: T2, Prostaglandin E2 receptor EP3 subtype; test: Antagonist activity at mouse EP3alpha receptor expressed in CHo cells assessed as inhibition of PGE2-stimulated intracellular calcium concentration; assay type: functional, cell-based
How it was run: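 CHO cells expressing mEP3α were plated at 1×10^4 cells/well and grown 2 days in 10% FBS/αMEM at 37 °C, 5% CO2. Cells were loaded 1 h with 5 µM Fura-2/AM, 20 µM indomethacin and 2.5 mM probenecid. Assay buffer was HBSS with 0.1% BSA, 2 µM indomethacin, 2.5 mM probenecid and 10 mM HEPES, with 1 h dark equilibration at room temperature. Test compound was added with 10 nM PGE2; fluorescence read at 340/380 nm excitation, 500 nm emission. IC50 from percent inhibition of the PGE2 Ca2+ peak.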

Cytochrome P450 1A2 = molecular target: T3, Cytochrome P450 1A2 (Homo sapiens, UniProt P05177); test: Inhibition of CYP1A2; assay type: ADME
T3 sequence (P05177 whole entry): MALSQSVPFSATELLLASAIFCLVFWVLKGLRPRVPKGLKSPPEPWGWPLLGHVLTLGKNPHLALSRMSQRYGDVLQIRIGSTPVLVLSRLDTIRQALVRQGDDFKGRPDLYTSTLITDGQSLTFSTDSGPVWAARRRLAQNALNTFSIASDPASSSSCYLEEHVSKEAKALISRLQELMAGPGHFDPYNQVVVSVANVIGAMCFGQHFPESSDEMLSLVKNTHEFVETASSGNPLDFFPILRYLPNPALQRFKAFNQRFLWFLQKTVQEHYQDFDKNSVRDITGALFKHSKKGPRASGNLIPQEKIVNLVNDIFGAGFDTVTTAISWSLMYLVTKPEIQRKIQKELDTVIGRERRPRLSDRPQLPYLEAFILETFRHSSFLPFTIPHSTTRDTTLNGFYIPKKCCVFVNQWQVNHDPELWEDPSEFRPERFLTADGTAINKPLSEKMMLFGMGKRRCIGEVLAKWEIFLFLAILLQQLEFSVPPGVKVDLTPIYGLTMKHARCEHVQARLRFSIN

Cytochrome P450 2C9 = Cytochrome P450 2C9 (Homo sapiens, UniProt P11712); test: Inhibition of CYP2C9; assay type: ADME
Sequence of Cytochrome P450 2C9 (P11712 whole entry): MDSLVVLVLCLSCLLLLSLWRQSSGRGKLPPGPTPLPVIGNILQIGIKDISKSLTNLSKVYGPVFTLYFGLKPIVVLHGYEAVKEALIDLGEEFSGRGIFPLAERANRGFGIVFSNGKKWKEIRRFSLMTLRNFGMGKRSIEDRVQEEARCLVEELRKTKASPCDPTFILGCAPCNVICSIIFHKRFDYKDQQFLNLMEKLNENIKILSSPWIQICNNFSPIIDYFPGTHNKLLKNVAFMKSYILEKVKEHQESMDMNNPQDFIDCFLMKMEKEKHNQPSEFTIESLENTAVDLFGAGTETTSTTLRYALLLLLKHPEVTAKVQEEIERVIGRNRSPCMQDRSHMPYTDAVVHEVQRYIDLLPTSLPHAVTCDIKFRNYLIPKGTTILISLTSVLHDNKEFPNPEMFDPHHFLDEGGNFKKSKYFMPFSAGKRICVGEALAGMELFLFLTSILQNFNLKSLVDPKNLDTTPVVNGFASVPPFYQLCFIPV

Cytochrome P450 2C19 = Cytochrome P450 2C19 (Homo sapiens, UniProt P33261); test: Inhibition of CYP2C19; assay type: ADME
Sequence of Cytochrome P450 2C19 (P33261 whole entry): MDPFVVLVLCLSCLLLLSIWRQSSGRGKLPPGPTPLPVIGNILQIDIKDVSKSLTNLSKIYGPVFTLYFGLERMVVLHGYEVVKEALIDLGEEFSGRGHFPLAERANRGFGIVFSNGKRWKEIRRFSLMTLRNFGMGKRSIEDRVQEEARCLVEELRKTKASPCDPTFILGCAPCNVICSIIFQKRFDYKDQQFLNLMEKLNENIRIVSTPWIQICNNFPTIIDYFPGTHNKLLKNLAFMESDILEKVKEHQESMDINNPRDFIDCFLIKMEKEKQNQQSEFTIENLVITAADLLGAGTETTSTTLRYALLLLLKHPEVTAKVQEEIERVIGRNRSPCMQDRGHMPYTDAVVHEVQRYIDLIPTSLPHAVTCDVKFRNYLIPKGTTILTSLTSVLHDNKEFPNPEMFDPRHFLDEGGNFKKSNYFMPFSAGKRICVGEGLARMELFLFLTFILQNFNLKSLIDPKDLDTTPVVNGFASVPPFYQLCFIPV

Cytochrome P450 2D6 = Cytochrome P450 2D6 (Homo sapiens, UniProt P10635); test: Inhibition of CYP2D6; assay type: ADME
Sequence of Cytochrome P450 2D6 (P10635 whole entry): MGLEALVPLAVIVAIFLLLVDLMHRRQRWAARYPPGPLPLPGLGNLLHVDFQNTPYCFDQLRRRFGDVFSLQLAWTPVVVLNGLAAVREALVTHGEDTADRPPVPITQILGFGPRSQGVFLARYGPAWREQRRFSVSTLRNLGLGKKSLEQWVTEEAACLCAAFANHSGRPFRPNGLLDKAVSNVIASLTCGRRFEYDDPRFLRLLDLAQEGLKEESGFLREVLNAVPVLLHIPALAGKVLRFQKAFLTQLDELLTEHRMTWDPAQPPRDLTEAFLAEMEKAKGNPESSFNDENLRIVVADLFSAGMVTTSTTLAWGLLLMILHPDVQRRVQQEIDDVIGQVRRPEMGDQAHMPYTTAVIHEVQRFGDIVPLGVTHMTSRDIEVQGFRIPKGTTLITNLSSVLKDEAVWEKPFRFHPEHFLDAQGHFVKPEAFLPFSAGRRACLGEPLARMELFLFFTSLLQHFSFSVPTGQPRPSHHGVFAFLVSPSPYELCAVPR

Cytochrome P450 3A4 = Cytochrome P450 3A4 (Homo sapiens, UniProt P08684); test: Inhibition of CYP3A4; assay type: ADME
Sequence of Cytochrome P450 3A4 (P08684 whole entry): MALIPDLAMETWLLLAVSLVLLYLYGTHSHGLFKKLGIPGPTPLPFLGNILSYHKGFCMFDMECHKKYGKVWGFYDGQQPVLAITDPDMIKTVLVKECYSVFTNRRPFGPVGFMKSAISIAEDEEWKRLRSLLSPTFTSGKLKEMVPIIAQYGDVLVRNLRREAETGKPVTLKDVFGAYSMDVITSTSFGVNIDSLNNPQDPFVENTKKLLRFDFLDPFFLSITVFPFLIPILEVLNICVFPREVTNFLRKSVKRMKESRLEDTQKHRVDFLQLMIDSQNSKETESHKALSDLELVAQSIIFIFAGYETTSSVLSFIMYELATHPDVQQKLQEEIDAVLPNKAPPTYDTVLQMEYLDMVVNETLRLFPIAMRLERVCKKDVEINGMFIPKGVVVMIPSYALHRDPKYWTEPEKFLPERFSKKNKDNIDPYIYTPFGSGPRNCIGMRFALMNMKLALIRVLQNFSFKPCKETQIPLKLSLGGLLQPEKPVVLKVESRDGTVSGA

Liver microsomes [6] = test: Metabolic stability in human liver microsomes; assay type: ADME, Microsome
How it was run: (§2)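 Human or rat liver microsomes incubated with compound for 15 min at 37 °C; result expressed as percent of intact compound remaining.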

Liver microsomes [7] = test: Metabolic stability in rat liver microsomes; assay type: ADME, Microsome; how it was run: as §2
[8] = Cmax in rat at 10 mg/kg, po; assay type: ADME, organism-based; parameters: dose 10 mg/kg, route oral; conditions: in vivo
How it was run: (§3)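 Rats dosed orally at 10 mg/kg; compound given as the sodium salt where specified.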

[9] = AUC (0 to 4 hrs) in rat at 10 mg/kg, po; assay type: ADME, organism-based; parameters: time < 4 hr, dose 10 mg/kg, route oral; conditions: plasma; how it was run: as §3
[10] = Half life in rat at 10 mg/kg, iv and 10 mg/kg, po; assay type: ADME, organism-based; conditions: in vivo
How it was run: (§4)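 Rats dosed at 10 mg/kg iv and 10 mg/kg po, compound given as the sodium salt.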

[11] = Total clearance in rat at 10 mg/kg, iv and 10 mg/kg, po; assay type: ADME, organism-based; conditions: in vivo; how it was run: as §4
[12] = Volume of distribution at steady state in rat at 10 mg/kg, iv and 10 mg/kg, po; assay type: ADME, organism-based; conditions: in vivo, read-out: Vdss; how it was run: as §4
[13] = Oral bioavailability in rat at 10 mg/kg; assay type: ADME, organism-based; conditions: in vivo; how it was run: as §3

pKi [1]	pKi [2]	pKi [3]	pKi [4]	pIC50 [5]	SMILES	other results
< 5.00	< 5.00	7.20	< 5.00	6.22	Cc1c(C)c2c(c(C)c1O)CCC(C)(CCOc1cc(Cn3ccnc3)ccc1/C=C/C(=O)O)O2 (configuration not stated)	–
< 5.00	5.92	6.28	5.59	5.32	Cc1c(C)c2c(c(C)c1O)CCC(C)(CCOc1ccccc1/C=C/C(=O)O)O2 (configuration not stated)	–
< 5.00	5.17	< 5.00	6.04	< 5.00	COc1ccc(/C=C/C(=O)O)c(OCCC2(C)CCc3c(C)c(O)c(C)c(C)c3O2)c1 (configuration not stated)	–
< 5.00	5.24	6.03	5.66	5.51	Cc1ccc(/C=C/C(=O)O)c(OCCC2(C)CCc3c(C)c(O)c(C)c(C)c3O2)c1 (configuration not stated)	–
5.19	5.23	6.96	5.64	6.24	O=C(O)/C=C/c1ccc(CN2CCCC2=O)cc1OCCc1ccc2ccccc2c1	–
< 5.00	< 5.00	7.36	5.37	6.48	O=C(O)/C=C/c1ccc(Cn2ccnc2)cc1OCCc1cc2ccccc2o1	–
< 5.00	5.68	6.82	5.66	6.82	O=C(O)/C=C/c1ccc(Cc2cccs2)cc1OCCc1ccc2ccccc2c1	–

Further lines, the molecule ahead of its results:

SMILES	pKi [1]	pKi [2]	pKi [3]	pKi [4]	pIC50 [5]	other results
O=C(O)CCCc1ccc(Cn2cccn2)cc1OCCc1ccc2ccccc2c1	5.40	5.74	7.41	5.85	6.34	–
O=C(O)/C=C/c1ccc(Cc2ccccc2)cc1OCCc1ccc2ccccc2c1	< 5.00	< 5.00	6.89	5.68	6.40	–
O=C(O)/C=C/c1ccc(COc2ccccc2)cc1OCCc1ccc2ccccc2c1	< 5.00	5.04	6.89	5.59	6.85	–
O=C(O)/C=C/c1ccc(Cn2ccnc2)cc1OCCCOc1ccccc1	< 5.00	< 5.00	6.55	< 5.00	5.52	–
O=C(O)/C=C/c1ccc(OCc2ccccc2)cc1OCCc1ccc2ccccc2c1	< 5.00	5.92	6.07	< 5.00	5.82	–
O=C(O)CCc1ccc(Cn2cccn2)cc1OCCc1ccc2ccccc2c1	5.15	5.55	7.92	5.96	7.66	pIC50 (Cytochrome P450 1A2): < 4.52; pIC50 (Cytochrome P450 2C9): 4.52; pIC50 (Cytochrome P450 2C19): < 4.52; pIC50 (Cytochrome P450 2D6): < 4.52; pIC50 (Cytochrome P450 3A4): < 4.52
O=C(O)/C=C/c1ccc(Cn2ccnc2)cc1OCCCCOc1ccccc1	< 5.00	< 5.00	6.66	< 5.00	5.46	–
O=C(O)/C=C/c1ccc(Cn2cccn2)cc1OCCc1ccc2ccccc2c1	5.54	5.48	7.92	6.17	7.14	pIC50 (Cytochrome P450 1A2): < 4.52; pIC50 (Cytochrome P450 2C9): 4.89; pIC50 (Cytochrome P450 2C19): 4.52; pIC50 (Cytochrome P450 2D6): < 4.52; pIC50 (Cytochrome P450 3A4): < 4.52
O=C(O)COCc1ccc(Cn2cccn2)cc1OCCc1ccc2ccccc2c1	< 5.00	5.89	6.68	< 5.00	6.27	–
O=C(O)/C=C/c1ccc(Cn2ccnc2)cc1OCCc1ccc2ccccc2c1	< 5.00	< 5.00	7.80	5.66	7.30	pIC50 (Cytochrome P450 1A2): > 6.00; pIC50 (Cytochrome P450 2C9): > 6.00; pIC50 (Cytochrome P450 2C19): > 6.00; pIC50 (Cytochrome P450 2D6): 5.36; pIC50 (Cytochrome P450 3A4): > 6.00
O=C(O)C#Cc1ccc(Cn2cccn2)cc1OCCc1ccc2ccccc2c1	< 5.00	< 5.00	7.00	5.54	5.92	–
O=C(O)COc1ccc(Cn2cccn2)cc1OCCc1ccc2ccccc2c1	< 5.00	< 5.00	6.59	< 5.00	5.59	–
O=C([O-])CCc1ccc(Cn2cccn2)cc1OCCc1ccc2ccccc2c1.[Na+]	–	–	–	–	–	Stability (Liver microsomes [6]): 100%; Stability (Liver microsomes [7]): 73%; Cmax [8]: 8.32 µg/mL; AUC(0-t) at 4 h [9]: 22.9 µg·h/mL; half-life [10]: 2.93 h; clearance [11]: 0.166 L/h/kg; Vd [12]: 0.538 L/kg; bioavailability [13]: 53%
O=C([O-])/C=C/c1ccc(Cn2cccn2)cc1OCCc1ccc2ccccc2c1.[Na+]	–	–	–	–	–	Stability (Liver microsomes [6]): 100%; Stability (Liver microsomes [7]): 72%; Cmax [8]: 0.943 µg/mL; AUC(0-t) at 4 h [9]: 1.36 µg·h/mL
